{
  "source": "paper PMC10633821",
  "about": "(RSC Advances, 2023)",
  "type_in_all_cases": "cell-based",
  "key": {"[1]": {"test_system": "MCF-7 cells", "experiment": "Cell cycle analysis by flow cytometry", "settings": "MCF-7, 3b at IC50 (1.85 μM), 48 h", "method_in_brief": "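MCF-7 cells were seeded, held 12 h at 37 °C, then treated for 48 h. Cells were collected and fixed in 75% ethanol at 20 °C for 18 h. They were rinsed in PBS, centrifuged, and exposed to RNase plus propidium iodide. DNA content was read by FACS Calibur flow cytometry to give cell-cycle phase distribution.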"}, "[2]": {"experiment": "MTT assay, cytotoxicity on normal breast cells MCF-10A", "settings": "human, MCF-10A cells (normal breast cells)"}, "[3]": {"test_system": "MCF-7 cells", "experiment": "Annexin V-FITC/PI assay of apoptosis and necrosis", "settings": "MCF-7, 3b at IC50 (1.85 μM), 48 h", "method_in_brief": "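MCF-7 cells were treated for 48 h, then harvested and washed twice in PBS by centrifugation (180 g, 10 min, 4 °C). Cells were resuspended in binding buffer with Annexin V-FITC for 10 min at ambient temperature, then diluted with more binding buffer. PI was added immediately before FACS Calibur flow cytometry to separate apoptotic from necrotic cells.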"}, "[4]": {"molecular_target": "human DNA topoisomerase II-β (TOPII-β) (Homo sapiens, UniProt Q02880)", "sequence (Q02880 whole entry)": "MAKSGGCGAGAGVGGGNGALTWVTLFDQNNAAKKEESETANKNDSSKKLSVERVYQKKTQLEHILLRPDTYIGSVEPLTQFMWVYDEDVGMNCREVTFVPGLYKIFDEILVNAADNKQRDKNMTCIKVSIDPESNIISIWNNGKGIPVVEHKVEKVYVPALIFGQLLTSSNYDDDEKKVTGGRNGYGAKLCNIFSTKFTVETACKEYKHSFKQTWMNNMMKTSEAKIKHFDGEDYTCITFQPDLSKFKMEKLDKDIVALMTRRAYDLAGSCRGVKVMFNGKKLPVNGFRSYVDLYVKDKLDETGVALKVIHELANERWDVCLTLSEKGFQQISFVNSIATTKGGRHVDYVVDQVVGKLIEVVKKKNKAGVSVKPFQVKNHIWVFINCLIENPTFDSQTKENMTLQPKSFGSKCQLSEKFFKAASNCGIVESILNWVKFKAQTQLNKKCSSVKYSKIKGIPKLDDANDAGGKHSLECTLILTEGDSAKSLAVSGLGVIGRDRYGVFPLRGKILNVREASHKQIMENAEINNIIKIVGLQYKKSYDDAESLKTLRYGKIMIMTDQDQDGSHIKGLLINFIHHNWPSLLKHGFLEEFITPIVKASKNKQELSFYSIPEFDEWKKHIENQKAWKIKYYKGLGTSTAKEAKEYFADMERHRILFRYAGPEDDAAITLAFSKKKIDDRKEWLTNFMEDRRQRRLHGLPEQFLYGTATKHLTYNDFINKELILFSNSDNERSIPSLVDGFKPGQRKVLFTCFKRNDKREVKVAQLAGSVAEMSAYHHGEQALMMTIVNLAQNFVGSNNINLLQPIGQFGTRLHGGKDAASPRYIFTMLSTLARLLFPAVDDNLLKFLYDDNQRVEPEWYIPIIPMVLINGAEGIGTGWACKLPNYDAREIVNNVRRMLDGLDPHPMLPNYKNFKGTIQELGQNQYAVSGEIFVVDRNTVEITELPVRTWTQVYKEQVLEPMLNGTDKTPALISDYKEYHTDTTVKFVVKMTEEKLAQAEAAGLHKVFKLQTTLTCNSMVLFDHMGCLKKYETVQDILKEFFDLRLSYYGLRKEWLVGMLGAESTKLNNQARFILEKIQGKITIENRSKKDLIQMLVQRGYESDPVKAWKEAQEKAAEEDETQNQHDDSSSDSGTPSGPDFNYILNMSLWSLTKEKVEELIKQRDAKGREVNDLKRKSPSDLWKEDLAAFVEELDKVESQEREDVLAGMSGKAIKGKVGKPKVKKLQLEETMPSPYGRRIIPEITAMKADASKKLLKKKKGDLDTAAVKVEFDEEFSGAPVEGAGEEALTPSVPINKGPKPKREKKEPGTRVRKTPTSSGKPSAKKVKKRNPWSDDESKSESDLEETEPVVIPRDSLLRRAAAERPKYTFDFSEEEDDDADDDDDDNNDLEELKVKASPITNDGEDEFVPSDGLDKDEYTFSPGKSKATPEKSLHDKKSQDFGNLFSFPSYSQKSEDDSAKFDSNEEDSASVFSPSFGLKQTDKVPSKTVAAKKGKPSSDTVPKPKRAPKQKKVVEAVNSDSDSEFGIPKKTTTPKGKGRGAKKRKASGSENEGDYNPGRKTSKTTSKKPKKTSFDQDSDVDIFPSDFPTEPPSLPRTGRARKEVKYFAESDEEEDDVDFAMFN", "experiment": "Topoisomerase II activity in MCF-7 cells", "settings": "ELISA kit", "method_in_brief": "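Sandwich ELISA for human TOPII-β, run per the kit protocol. Standards and samples were incubated 2 h at 37 °C, then biotin-antibody 1 h at 37 °C, three washes, HRP-avidin 1 h at 37 °C and five washes. TMB substrate was added for 15–30 min at 37 °C in the dark, then stop solution. OD450 was read within 5 min, in triplicate.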"}, "[5]": {"test_system": "MCF-7 cells", "experiment": "MTT assay, anti-proliferative activity on MCF-7 cells", "settings": "Homo sapiens, MCF7, 48 h, read-out: IC50, growth/viability of MCF-7 cells"}},
  "data": [
    {"smiles": "COc1cccc2cc(C3=Nc4ccccc4NC3)c(=O)oc12", "note": "[compound 3b, 2-(8-Methoxy-coumarin-3yl)-3,4-dihydroquinoxaline]", "values": [
      {"measurement": "percentage of cells in the pre-G1 phase", "setting": "[1]; untreated control 2.02%", "result": 42.39, "unit": "%"},
      {"measurement": "percentage of cells in the G2/M phase (%DIP G2/M)", "setting": "[1]; untreated control 11.65%", "result": 6.52, "unit": "%"},
      {"measurement": "proportion of cells in the S phase (%DIP S)", "setting": "[1]; untreated control 32.89%", "result": 47.12, "unit": "%"},
      {"measurement": "percentage of cells in the G0/G1 phase (%DIP G1)", "setting": "[1]; untreated control 55.46%", "result": 46.36, "unit": "%"},
      {"measurement": "IC50 at 48 h", "setting": "[2]", "result": "33.7 ± 2.04", "unit": "µM"},
      {"measurement": "increase in early apoptosis vs untreated control", "setting": "[3]", "result": 51.7, "unit": "fold"},
      {"measurement": "increase in programmed cell death vs untreated cells", "setting": "[3]", "result": 21, "unit": "fold"},
      {"measurement": "proportion of cells in late-stage apoptosis", "setting": "[3]; control 0.29%", "result": 12.42, "unit": "%"},
      {"measurement": "proportion of cells in early apoptosis", "setting": "[3]; control 0.51%", "result": 26.39, "unit": "%"},
      {"measurement": "proportion of cells suffering necrosis", "setting": "[3]; untreated 1.2%", "result": 3.58, "unit": "%"},
      {"measurement": "total programmed cell death", "setting": "[3]; untreated cells 2.02%", "result": 42.39, "unit": "%"},
      {"measurement": "reduction of topo II enzyme in comparison to untreated control cells", "setting": "[4]", "result": 6.5, "unit": "fold"},
      {"measurement": "IC50", "setting": "[5]", "result": "1.85 ± 0.11", "unit": "µM"}
    ]},
    {"smiles": "COc1cccc2cc(-c3cnc4ccccc4n3)c(=O)oc12", "note": "[compound 4b, 2-(8-Methoxycoumarin-3-yl)-quinoxaline]", "values": [
      {"measurement": "IC50", "setting": "[5]", "result": 4.08, "unit": "µM"}
    ]},
    {"smiles": "COc1ccc(Br)c2cc(-c3cnc4ccccc4n3)c(=O)oc12", "note": "[compound 5, 2-(5-bromo-8-methoxy-coumarin-3-yl)-quinoxaline]", "values": [
      {"measurement": "IC50", "setting": "[5]", "result": 55, "unit": "µM"}
    ]},
    {"smiles": "Oc1c(N=Nc2ccccc2)cc(Br)cc1C1=CNc2ccccc2N1", "note": "[compound 7, 2-(5-bromo-3-phenylazo-2-hydroxyphenyl)-1,4-dihydro quinoxaline]", "values": [
      {"measurement": "IC50", "setting": "[5]", "result": 8.6, "unit": "µM"}
    ]}
  ]
}
